# Columns and labels:
# [1] = molecular target: T1, Thymidylate kinase (Mycobacterium tuberculosis, UniProt P9WKE1); test: Inhibition of Mycobacterium tuberculosis TMPK expressed in Escherichia coli by spectrophotometric assay
# T1 sequence (P9WKE1 whole entry): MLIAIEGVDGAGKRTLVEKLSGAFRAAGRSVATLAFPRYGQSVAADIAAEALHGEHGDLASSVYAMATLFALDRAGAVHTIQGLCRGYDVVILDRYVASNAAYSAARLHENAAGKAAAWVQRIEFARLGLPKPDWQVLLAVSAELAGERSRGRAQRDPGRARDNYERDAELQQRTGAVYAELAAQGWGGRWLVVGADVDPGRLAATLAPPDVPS
# Outline: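 Recombinant mycobacterial and human TMPK, both expressed in E. coli, run in an NADH-coupled assay (pyruvate kinase, lactate dehydrogenase, nucleoside diphosphate kinase, 2 units each) read at 334 nm. ATP 0.5 mM and dTMP 0.05 mM held constant; analogues 0.01–2 mM; Ki determined for each enzyme.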
# [2] = system: Mycobacterium tuberculosis; test: Growth inhibition of Mycobacterium tuberculosis H37Rv at 6.25 ug/mL by MABA assay; format: functional
# Outline: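 Single-concentration screen in BACTEC 12B medium using the Microplate Alamar Blue Assay; percent inhibition recorded.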
# [3] = Inhibition of human TMPK expressed in Escherichia coli by spectrophotometric assay
# [4] = Cytotoxicity against Vero cells at 100 uM after 3 days; format: cell-based; details: chlorocebus sabaeus
# Outline: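 Confluent Vero monolayers given serial compound dilutions; incubated 3 days at 37°C, humidified CO2 atmosphere; cultures inspected microscopically for altered morphology. MCC = concentration causing microscopic alteration of mock-infected cultures at day 3.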
Structure (SMILES),Ki [1],inhibition at 6.25 µg/mL [2],Ki [3],"MCC at 72 h, up to 100 µM [4]"
Cc1cn([C@H]2C[C@H](CNC(=S)Nc3ccccc3)[C@@H](CO)O2)c(=O)[nH]c1=O,69 µM,,,
Cc1cn([C@@H]2C[C@H](O)[C@@H](CN=[N+]=[N-])O2)c(=O)[nH]c1=O,26.5 µM,,,
Cc1cn([C@@H]2C[C@H](O)[C@@H](CNC(=O)Nc3ccc(Cl)c(C(F)(F)F)c3)O2)c(=O)[nH]c1=O,1.9 µM,49%,166 µM,
Cc1cn([C@@H]2C[C@@H](CNC(=O)NC[C@H]3C[C@H](n4cc(C)c(=O)[nH]c4=O)O[C@@H]3CO)[C@H](CO)O2)c(=O)[nH]c1=O,37 µM,,> 1000 µM,
Cc1cn([C@@H]2C[C@H](O)[C@@H](CNC(=S)Nc3ccc(Cl)c(Cl)c3)O2)c(=O)[nH]c1=O,1 µM,38%,274 µM,> 100 µM
Cc1cn([C@@H]2C=C[C@@H](CNC(=S)Nc3ccc(Cl)c(C(F)(F)F)c3)O2)c(=O)[nH]c1=O,3.8 µM,55%,190 µM,
Cc1cn([C@@H]2C[C@H](O)[C@@H](CNC(=S)NC34CC5CC(CC(C5)C3)C4)O2)c(=O)[nH]c1=O,15 µM,,,> 100 µM
Cc1cn([C@H]2C[C@H](CNC(=S)Nc3ccc(OCc4ccccc4)cc3)[C@@H](CO)O2)c(=O)[nH]c1=O,12 µM,,,> 100 µM
Cc1cn([C@@H]2CC[C@@H](CNC(=S)Nc3ccc(Cl)c(C(F)(F)F)c3)O2)c(=O)[nH]c1=O,2.3 µM,34%,> 500 µM,
Cc1cn([C@@H]2C[C@H](O)[C@@H](CNC(=S)Nc3ccc4c(c3)C(=O)OC43c4ccc(O)cc4Oc4cc(O)ccc43)O2)c(=O)[nH]c1=O,5.4 µM,,,
Cc1cn([C@@H]2C[C@H](O)[C@@H](CNC(=S)NCc3ccccc3)O2)c(=O)[nH]c1=O,5.4 µM,,,
Cc1cn([C@@H]2C[C@H](O)[C@@H](CNC(=S)Nc3ccc(Cl)cc3)O2)c(=O)[nH]c1=O,3.2 µM,,> 1000 µM,
COc1ccc(NC(=S)NC[C@H]2C[C@H](n3cc(C)c(=O)[nH]c3=O)O[C@@H]2CO)cc1,46 µM,,,> 100 µM
Cc1ccc(NC(=S)NC[C@H]2C[C@H](n3cc(C)c(=O)[nH]c3=O)O[C@@H]2CO)cc1,36 µM,,,> 100 µM
Cc1cn([C@@H]2C[C@H](O)[C@@H](CNC(=O)Nc3ccc(Cl)c(Cl)c3)O2)c(=O)[nH]c1=O,1.1 µM,41%,116 µM,
Cc1cn([C@@H]2C[C@H](O)[C@@H](CNC(=S)NC(=O)c3ccccc3)O2)c(=O)[nH]c1=O,7.2 µM,,,

Structure (SMILES),Ki [1],inhibition at 6.25 µg/mL [2],Ki [3],"MCC at 72 h, up to 100 µM [4]"
Cc1cn(COCCNC(=S)Nc2ccccc2)c(=O)[nH]c1=O,260 µM,,,> 100 µM
Cc1cn([C@@H]2C[C@H](O)[C@@H](CNC(=S)NCc3ccc(Cl)c(C(F)(F)F)c3)O2)c(=O)[nH]c1=O,2.6 µM,,50 µM,> 100 µM
Cc1cn([C@@H]2C[C@H](O)[C@@H](CNC(=S)Nc3ccc(Cl)c(C(F)(F)F)c3)O2)c(=O)[nH]c1=O,0.6 µM,39%,362 µM,> 100 µM
COc1ccc(NC(=S)NC[C@H]2O[C@H](n3cc(C)c(=O)[nH]c3=O)C[C@@H]2O)cc1,10 µM,,,
Cc1cn([C@@H]2C[C@H](O)[C@@H](CNC(=S)Nc3ccc(N4CCOCC4)cc3)O2)c(=O)[nH]c1=O,19.2 µM,,,
Cc1cn(COCCNC(=S)Nc2ccc(Cl)c(C(F)(F)F)c2)c(=O)[nH]c1=O,37 µM,34%,,100 µM
Cc1cn([C@H]2C[C@H](CNC(=S)Nc3ccc(Cl)c(C(F)(F)F)c3)[C@@H](CO)O2)c(=O)[nH]c1=O,5 µM,,> 1000 µM,> 100 µM
Cc1ccc(NC(=S)NC[C@H]2O[C@H](n3cc(C)c(=O)[nH]c3=O)C[C@@H]2O)cc1,7.8 µM,,,
Cc1cn([C@@H]2C[C@H](O)[C@@H](CN)O2)c(=O)[nH]c1=O,16 µM,,,
Cc1cn([C@@H]2C[C@H](O)[C@@H](CNC(=O)c3ccccc3)O2)c(=O)[nH]c1=O,35 µM,,,
Cc1cn([C@@H]2C[C@H](O)[C@@H](CNC(=S)NCCc3ccc(Cl)c(Cl)c3)O2)c(=O)[nH]c1=O,2.2 µM,,79 µM,> 100 µM
Cc1cn([C@@H]2C[C@H](O)[C@@H](CNC(=S)Nc3ccccc3)O2)c(=O)[nH]c1=O,16 µM,,,> 100 µM
Cc1cn([C@H]2C[C@H](CNC(=S)Nc3ccc(Cl)cc3)[C@@H](CO)O2)c(=O)[nH]c1=O,21 µM,,,> 100 µM
Cc1cn([C@@H]2C[C@H](O)[C@@H](CNC(=S)NC(c3ccccc3)c3ccccc3)O2)c(=O)[nH]c1=O,4.9 µM,,> 500 µM,> 100 µM
Cc1cn([C@H]2C[C@H](CNC(=S)Nc3ccc(Cl)c(Cl)c3)[C@@H](CO)O2)c(=O)[nH]c1=O,7.2 µM,,,> 100 µM
Cc1cn([C@@H]2C[C@H](O)[C@@H](CNC(=S)NCCc3ccccc3)O2)c(=O)[nH]c1=O,3.8 µM,,> 800 µM,> 100 µM

# From ChEMBL document CHEMBL1137559, “Rational design of 5'-thiourea-substituted alpha-thymidine analogues as thymidine monophosphate kinase inhibitors capable of inhibiting mycobacterial growth” (J Med Chem, 2007)
